Results as given in paper PMC2606940 (The Journal of General Physiology, 2009).
Where a chain is given by its changes, count along the chain named. Like-named read-outs stand apart in the source and are kept apart here.

Assays:
CLC-0 E166F mutant = molecular target: T1, CLC-0 E166F mutant (Torpedo marmorata, UniProt P21564, C212S/E166F); assay type: cell-based; conditions: read-out: Apparent affinity (K1/2)
T1 sequence (P21564 1-805 E166F/C212S): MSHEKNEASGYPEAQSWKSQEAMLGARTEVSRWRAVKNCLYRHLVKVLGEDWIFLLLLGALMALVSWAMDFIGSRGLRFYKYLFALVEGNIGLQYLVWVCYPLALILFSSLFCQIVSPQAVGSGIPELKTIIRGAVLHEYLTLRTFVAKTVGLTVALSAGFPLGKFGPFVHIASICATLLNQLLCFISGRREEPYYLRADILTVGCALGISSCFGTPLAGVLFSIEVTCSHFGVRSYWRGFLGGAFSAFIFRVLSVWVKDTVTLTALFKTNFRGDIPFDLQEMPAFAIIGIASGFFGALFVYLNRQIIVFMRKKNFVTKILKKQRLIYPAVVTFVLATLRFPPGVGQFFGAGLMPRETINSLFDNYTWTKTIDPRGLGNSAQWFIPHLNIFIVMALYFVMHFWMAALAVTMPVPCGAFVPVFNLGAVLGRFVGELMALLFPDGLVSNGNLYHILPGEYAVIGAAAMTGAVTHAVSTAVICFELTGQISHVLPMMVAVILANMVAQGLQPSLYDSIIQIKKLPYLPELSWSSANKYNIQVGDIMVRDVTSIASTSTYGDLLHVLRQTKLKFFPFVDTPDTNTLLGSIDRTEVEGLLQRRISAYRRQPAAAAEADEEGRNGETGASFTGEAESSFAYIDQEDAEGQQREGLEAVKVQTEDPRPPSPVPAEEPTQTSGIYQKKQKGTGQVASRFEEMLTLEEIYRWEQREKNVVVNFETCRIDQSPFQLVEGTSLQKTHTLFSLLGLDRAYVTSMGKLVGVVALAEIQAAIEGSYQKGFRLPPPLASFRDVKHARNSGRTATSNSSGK
In short: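 CLC-0 mutants (C212S background) were lipofectamine-transfected into HEK293 cells and recorded 1–3 d later from inside-out patches. Pipette and bath contained 130 mM NaCl, 5 MgCl2, 10 HEPES and 1 EGTA (pH 7.4). Test compound was perfused onto the cytoplasmic side. A +80 mV prepulse preceded steps to steady state. The last-10-ms current was normalized to bracketing blocker-free controls and fitted to a Langmuir function for K1/2.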

CLC-0 E166V mutant = molecular target: T2, CLC-0 E166V mutant (Torpedo marmorata, UniProt P21564, C212S/E166V); assay type: cell-based; conditions: read-out: Apparent affinity (K1/2)
T2 sequence (P21564 1-805 E166V/C212S): T1 sequence (P21564 1-805 E166F/C212S) with F166V
In short: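 CLC-0 mutants in the C212S background were transfected into HEK293 cells with lipofectamine and recorded 1–3 d later as excised inside-out patches. Both sides held 130 mM NaCl, 5 mM MgCl2, 10 mM HEPES and 1 mM EGTA, pH 7.4. CPA was perfused continuously onto the cytoplasmic face. Steady-state current over the last 10 ms was normalized to bracketing blocker-free controls and fitted to a Langmuir function for K1/2. Values are mean ± SEM of ~4–6 patches.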

SMILES	IC50 (CLC-0 E166F mutant; −40 mV)	IC50 (CLC-0 E166F mutant; −60 mV)	IC50 (CLC-0 E166F mutant; −80 mV)	IC50 (CLC-0 E166F mutant; −100 mV)	IC50 (CLC-0 E166F mutant; −120 mV)	IC50 (CLC-0 E166F mutant; −140 mV)	IC50 (CLC-0 E166F mutant; −160 mV)	IC50 (CLC-0 E166V mutant; −40 mV)	IC50 (CLC-0 E166V mutant; −60 mV)	IC50 (CLC-0 E166V mutant; −80 mV)	IC50 (CLC-0 E166V mutant; −100 mV)	IC50 (CLC-0 E166V mutant; −120 mV)	IC50 (CLC-0 E166V mutant; −140 mV)	IC50 (CLC-0 E166V mutant; −160 mV)
O=C(O)COc1ccc(Cl)cc1 [CPA, p-chlorophenoxy acetate]	5120 ± 1720 µM	2060 ± 300 µM	730 ± 90 µM	350 ± 30 µM	170 ± 20 µM	93 ± 12 µM	47 ± 7 µM	676 ± 78 µM	373 ± 37 µM	198 ± 15 µM	113 ± 10 µM	65 ± 7 µM	40 ± 4 µM	26 ± 3 µM
CCCCCCCC(=O)O [octanoate]	3090 ± 560 µM	1630 ± 160 µM	803 ± 50 µM	455 ± 15 µM	254 ± 7 µM	150 ± 4 µM	91 ± 1 µM	231 ± 14 µM	126 ± 6.5 µM	67.2 ± 3.7 µM	35.3 ± 2.8 µM	18.4 ± 1.5 µM	10.2 ± 0.8 µM	6 ± 0.4 µM
